These results are taken from the RNAGym collection of RNA variant scans (doi:10.1002/anie.201605470).

B1: Osa-1-4 twister ribozyme (parent)
chain: CCGCCUAACACUGCCAAUGCCGGUCCCAAGCCCGGAUAAAAGUGGAGGGGGCGG

In this series the parent is B1. Kind of series: self-cleavage, relative activity (ratio to wild type); higher = more cleavage; co-transcriptional. The gist of the method: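 Values are relative activity: the fraction cleaved, normalised to wild type. A doped DNA template for a 54-nucleotide twister ribozyme from Oryza sativa had 97 % wild-type base and 1 % of each other base at the 48 positions downstream of the cleavage site. The RNA was transcribed in vitro for 2 h at 37 °C so that it could cleave itself co-transcriptionally, then sequenced deeply, with cleavage status scored from the presence or absence of upstream sequence in reads.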
Turning to CCGCCUAACACUGCCAUUGCCGGUCCCAAGCCCGGAUAAAAGUGGAGGGGGCGG, the self-cleavage was found to be 1.03.
CCGCCUAACACUGCCAGUGCCGGUCCCAAGCCCGGAUAAAAGUGGAGGGAGCGG: the self-cleavage came out at 0.51.
For the variant CCGCCUAACACUGCCAGUGCCGGUCCCAAGCCCGGAUAAAAGUGGAGGGCGCGG, the self-cleavage was determined as 0.91.
Next, CCGCCUAACACUGCCAGUGCCGGUCCCAAGCCCGGAUAAAAGUGGAGGGUGCGG: 0.99; CCGCCUAACACUGCCAGUGCCGGUCCCAAGCCCGGAUAAAAGUGGAGUGGGCGG: 0.12.
For CCGCCUAACACUGCCAGUGCCGGUCCCAAGCCCGGAUAAAAGUGGAGAGGGCGG, the self-cleavage is 0.15.
Next, CCGCCUAACACUGCCAGUGCCGGUCCCAAGCCCGGAUAAAAGUGGAGCGGGCGG: 0.13.
Next, CCGCCUAAAACUGCCAUUGCCGGUCCCAAGCCCGGAUAAAAGUGGAGGGGGCGG: 0.41; CCGCCUAAUACUGCCAUUGCCGGUCCCAAGCCCGGAUAAAAGUGGAGGGGGCGG: 0.81.
As for CCGCCUAAGACUGCCAUUGCCGGUCCCAAGCCCGGAUAAAAGUGGAGGGGGCGG, the self-cleavage was 0.8.
Next, CCGCCUAACACUGCCAGUGCCGGUCCCAAGCCCGGAUAAAAGUGGAGGGGGCCG: 0.12.
Next, CCGCCUAACACUGCCAGUGCCGGUCCCAAGCCCGGAUAAAAGUGGAGGGGGCAG: 0.85; CCGCCUAACACUGCCAGUGCCGGUCCCAAGCCCGGAUAAAAGUGGAGGGGGCUG: 0.54.
Next, CCGCCUAACACUGCCAUUGCCGGUCCCACGCCCGGAUAAAAGUGGAGGGGGCGG: 0.05; CCGCCUAACACUGCCAUUGCCGGUCCCAUGCCCGGAUAAAAGUGGAGGGGGCGG: 0.19.
In the case of CCGCCUAACACUGCCAUUGCCGGUCCCAGGCCCGGAUAAAAGUGGAGGGGGCGG, the self-cleavage is 0.35.
Next, CCGCCUAACACUGCCAUUGCCGGUCCCAAGCCCGGUUAAAAGUGGAGGGGGCGG: 1.04; CCGCCUAACACUGCCAUUGCCGGUCCCAAGCCCGGCUAAAAGUGGAGGGGGCGG: 0.79.
For the variant CCGCCUAACACUGCCAUUGCCGGUCCCAAGCCCGGGUAAAAGUGGAGGGGGCGG, the self-cleavage was 1.05.
Next, CCGCCUAACACCGCCAGUGCCGGUCCCAAGCCCGGAUAAAAGUGGAGGGGGCGG: 0.56; CCGCCUAACACAGCCAGUGCCGGUCCCAAGCCCGGAUAAAAGUGGAGGGGGCGG: 0.86.
Next, CCGCCUAACACGGCCAGUGCCGGUCCCAAGCCCGGAUAAAAGUGGAGGGGGCGG: 0.39.
As to CCGCCUAACACUGCCAGUGCCGGUCCCAAGCCCCGAUAAAAGUGGAGGGGGCGG, the self-cleavage came out at 0.41.
On to CCGCCUAACACUGCCAGUGCCGGUCCCAAGCCCUGAUAAAAGUGGAGGGGGCGG, for which the self-cleavage is 0.57.
Turning to CCGCCUAACACUGCCAGUGCCGGUCCCAAGCCCAGAUAAAAGUGGAGGGGGCGG, the self-cleavage turned out to be 0.73.
Next, CCGCCUAACACUGCCAGCGCCGGUCCCAAGCCCGGAUAAAAGUGGAGGGGGCGG: 0.52; CCGCCUAACACUGCCAGAGCCGGUCCCAAGCCCGGAUAAAAGUGGAGGGGGCGG: 0.94.
As to CCGCCUAACACUGCCAGGGCCGGUCCCAAGCCCGGAUAAAAGUGGAGGGGGCGG, the self-cleavage was determined as 0.85.
Next, CCGCCUAACACUGCCAGUGCCGGUCCCAAGCCCGGAUAAAACUGGAGGGGGCGG: 0.08; CCGCCUAACACUGCCAGUGCCGGUCCCAAGCCCGGAUAAAAAUGGAGGGGGCGG: 0.58.
Next, CCGCCUAACACUGCCAGUGCCGGUCCCAAGCCCGGAUAAAAUUGGAGGGGGCGG: 0.21.
Next, CCGCCUAACAGUGCCAUUGCCGGUCCCAAGCCCGGAUAAAAGUGGAGGGGGCGG: 0.48.
With CCGCCUAACAUUGCCAUUGCCGGUCCCAAGCCCGGAUAAAAGUGGAGGGGGCGG, the self-cleavage amounted to 0.86.
Regarding CCGCCUAACAAUGCCAUUGCCGGUCCCAAGCCCGGAUAAAAGUGGAGGGGGCGG, the self-cleavage was 0.7.
Turning to CCGCCUAACACUGCCAGUGCCGGUCCCAAGCCCGGAUAAAAGUGGAGGGGGCGA, the self-cleavage worked out at 0.9.
Next, CCGCCUAACACUGCCAGUGCCGGUCCCAAGCCCGGAUAAAAGUGGAGGGGGCGU: 0.91; CCGCCUAACACUGCCAGUGCCGGUCCCAAGCCCGGAUAAAAGUGGAGGGGGCGC: 0.92; CCGCCUAACACUGCCAGUGCCGGUCCCAAGCCCGGAUAAAAGUGAAGGGGGCGG: 0.43.
Turning to CCGCCUAACACUGCCAGUGCCGGUCCCAAGCCCGGAUAAAAGUGCAGGGGGCGG, the self-cleavage came to 0.07.
For CCGCCUAACACUGCCAGUGCCGGUCCCAAGCCCGGAUAAAAGUGUAGGGGGCGG, the self-cleavage was 0.17.
As for CCGCCUAACACUGCCAGUGCCGGUCCCAAGCCCGGAAAAAAGUGGAGGGGGCGG, the self-cleavage amounted to 0.63.
Next, CCGCCUAACACUGCCAGUGCCGGUCCCAAGCCCGGAGAAAAGUGGAGGGGGCGG: 1.01.
Next, CCGCCUAACACUGCCAGUGCCGGUCCCAAGCCCGGACAAAAGUGGAGGGGGCGG: 1.02; CCGCCUAACACUGCCAGUGCCGGUCCCAAGCCCGGAUAAAAGGGGAGGGGGCGG: 0.51; CCGCCUAACACUGCCAGUGCCGGUCCCAAGCCCGGAUAAAAGAGGAGGGGGCGG: 0.81.
Next, CCGCCUAACACUGCCAGUGCCGGUCCCAAGCCCGGAUAAAAGCGGAGGGGGCGG: 0.72; CCGCCUAACACUGCCAUUGCCGGUCCCAAGCCCGGAUAAACGUGGAGGGGGCGG: 0.98; CCGCCUAACACUGCCAUUGCCGGUCCCAAGCCCGGAUAAAUGUGGAGGGGGCGG: 0.96.
Consider CCGCCUAACACUGCCAUUGCCGGUCCCAAGCCCGGAUAAAGGUGGAGGGGGCGG, for which the self-cleavage was 0.9.
